# Results taken from ChEMBL document CHEMBL4613238, “Synthesis and biological activity of thieno[3,2-d]pyrimidines as potent JAK3 inhibitors for the treatment of idiopathic pulmonary fibrosis” (Bioorg Med Chem, 2020).
# How the values were obtained:
# [1] = Cytotoxicity against human NHBE cells assessed as reduction in cell viability by CCK8 assay; type: cell-based
# How it was run: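 Human bronchial epithelial (HBE) cells were tested for growth inhibition by CCK-8 assay. IC50 values are means of three separate experiments.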
# [2] = biological target: T1, Tyrosine-protein kinase BTK (Homo sapiens, UniProt Q06187); assay: Inhibition of BTK (unknown origin) by ADP-Glo kinase assay
# T1 sequence (Q06187 whole entry): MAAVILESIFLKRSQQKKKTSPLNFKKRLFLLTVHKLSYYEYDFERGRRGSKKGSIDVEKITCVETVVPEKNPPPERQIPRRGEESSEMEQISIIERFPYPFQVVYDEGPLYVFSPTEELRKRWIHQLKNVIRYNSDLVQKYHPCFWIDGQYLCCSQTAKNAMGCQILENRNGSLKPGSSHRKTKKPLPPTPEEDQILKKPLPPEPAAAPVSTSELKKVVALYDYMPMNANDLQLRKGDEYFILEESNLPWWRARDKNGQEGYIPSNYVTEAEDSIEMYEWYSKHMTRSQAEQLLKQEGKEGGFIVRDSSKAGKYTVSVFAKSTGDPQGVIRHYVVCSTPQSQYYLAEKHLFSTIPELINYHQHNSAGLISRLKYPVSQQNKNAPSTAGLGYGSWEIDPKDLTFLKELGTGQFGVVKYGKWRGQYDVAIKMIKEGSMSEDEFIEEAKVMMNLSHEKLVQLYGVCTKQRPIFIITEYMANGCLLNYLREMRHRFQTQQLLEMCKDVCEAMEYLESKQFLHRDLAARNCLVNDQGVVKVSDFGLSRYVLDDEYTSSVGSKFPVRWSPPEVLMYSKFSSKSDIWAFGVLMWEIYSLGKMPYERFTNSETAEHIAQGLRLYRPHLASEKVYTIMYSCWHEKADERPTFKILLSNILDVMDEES
# How it was run: (§1)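 ADP-Glo luminescent assay run at compound concentrations of 0.1, 1, 10, 100 and 1000 nM. The kinase reaction ran in 1× kinase buffer for 60 min at room temperature. ADP-Glo reagent was then added to stop the reaction and deplete ATP (40 min, RT), followed by detection reagent (30 min, RT) and a luminescence read. IC50s came from curve fitting; means of three experiments.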
# [3] = biological target: T2, Tyrosine-protein kinase JAK3 (Homo sapiens, UniProt P52333); assay: Inhibition of recombinant human N-terminal GST-tagged JAK3 (781 to end residues) expressed in baculovirus infected Sf9 cells using poly (Glu,Tyr) 4:1 as substrate incubated for 60 mins in presence of ATP by ADP-Glo kinase assay; how it was run: as §1
# T2 sequence (P52333 whole entry): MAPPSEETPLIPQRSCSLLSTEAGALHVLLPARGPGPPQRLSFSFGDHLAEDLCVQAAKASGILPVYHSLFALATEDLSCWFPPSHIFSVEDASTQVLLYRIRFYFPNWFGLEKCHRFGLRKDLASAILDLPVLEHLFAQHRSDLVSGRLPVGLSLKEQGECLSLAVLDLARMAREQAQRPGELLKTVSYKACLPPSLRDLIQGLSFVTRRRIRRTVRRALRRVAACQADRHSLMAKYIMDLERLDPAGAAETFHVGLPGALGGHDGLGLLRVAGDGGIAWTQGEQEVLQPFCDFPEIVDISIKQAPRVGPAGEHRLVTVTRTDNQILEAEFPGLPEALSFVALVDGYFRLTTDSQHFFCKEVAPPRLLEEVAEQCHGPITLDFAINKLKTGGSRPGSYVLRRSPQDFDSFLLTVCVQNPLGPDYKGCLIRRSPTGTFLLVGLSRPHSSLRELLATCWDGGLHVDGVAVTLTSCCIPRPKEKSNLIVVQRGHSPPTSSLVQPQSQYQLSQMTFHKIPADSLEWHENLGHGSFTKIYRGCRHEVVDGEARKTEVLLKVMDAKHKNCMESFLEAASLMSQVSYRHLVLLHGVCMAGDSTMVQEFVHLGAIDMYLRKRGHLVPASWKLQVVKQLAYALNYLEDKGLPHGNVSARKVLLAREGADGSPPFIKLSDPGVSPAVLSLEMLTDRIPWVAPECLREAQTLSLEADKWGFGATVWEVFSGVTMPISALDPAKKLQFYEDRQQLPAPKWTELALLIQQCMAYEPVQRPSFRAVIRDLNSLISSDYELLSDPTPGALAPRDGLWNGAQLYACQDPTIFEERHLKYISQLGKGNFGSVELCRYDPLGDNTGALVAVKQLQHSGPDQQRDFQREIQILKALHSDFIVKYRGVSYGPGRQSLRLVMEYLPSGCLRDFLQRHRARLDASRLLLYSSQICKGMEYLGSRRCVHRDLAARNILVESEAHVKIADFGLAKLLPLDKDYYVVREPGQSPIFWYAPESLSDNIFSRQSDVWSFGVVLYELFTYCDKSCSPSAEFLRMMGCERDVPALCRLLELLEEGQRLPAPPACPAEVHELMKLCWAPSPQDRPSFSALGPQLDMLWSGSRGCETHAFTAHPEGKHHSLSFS
# [4] = biological target: T1, Tyrosine-protein kinase BTK; assay: Inhibition of BTK (unknown origin)
# [5] = biological target: Epidermal growth factor receptor (Homo sapiens, UniProt P00533); assay: Inhibition of EGFR (unknown origin)
# Epidermal growth factor receptor, sequence (P00533 whole entry): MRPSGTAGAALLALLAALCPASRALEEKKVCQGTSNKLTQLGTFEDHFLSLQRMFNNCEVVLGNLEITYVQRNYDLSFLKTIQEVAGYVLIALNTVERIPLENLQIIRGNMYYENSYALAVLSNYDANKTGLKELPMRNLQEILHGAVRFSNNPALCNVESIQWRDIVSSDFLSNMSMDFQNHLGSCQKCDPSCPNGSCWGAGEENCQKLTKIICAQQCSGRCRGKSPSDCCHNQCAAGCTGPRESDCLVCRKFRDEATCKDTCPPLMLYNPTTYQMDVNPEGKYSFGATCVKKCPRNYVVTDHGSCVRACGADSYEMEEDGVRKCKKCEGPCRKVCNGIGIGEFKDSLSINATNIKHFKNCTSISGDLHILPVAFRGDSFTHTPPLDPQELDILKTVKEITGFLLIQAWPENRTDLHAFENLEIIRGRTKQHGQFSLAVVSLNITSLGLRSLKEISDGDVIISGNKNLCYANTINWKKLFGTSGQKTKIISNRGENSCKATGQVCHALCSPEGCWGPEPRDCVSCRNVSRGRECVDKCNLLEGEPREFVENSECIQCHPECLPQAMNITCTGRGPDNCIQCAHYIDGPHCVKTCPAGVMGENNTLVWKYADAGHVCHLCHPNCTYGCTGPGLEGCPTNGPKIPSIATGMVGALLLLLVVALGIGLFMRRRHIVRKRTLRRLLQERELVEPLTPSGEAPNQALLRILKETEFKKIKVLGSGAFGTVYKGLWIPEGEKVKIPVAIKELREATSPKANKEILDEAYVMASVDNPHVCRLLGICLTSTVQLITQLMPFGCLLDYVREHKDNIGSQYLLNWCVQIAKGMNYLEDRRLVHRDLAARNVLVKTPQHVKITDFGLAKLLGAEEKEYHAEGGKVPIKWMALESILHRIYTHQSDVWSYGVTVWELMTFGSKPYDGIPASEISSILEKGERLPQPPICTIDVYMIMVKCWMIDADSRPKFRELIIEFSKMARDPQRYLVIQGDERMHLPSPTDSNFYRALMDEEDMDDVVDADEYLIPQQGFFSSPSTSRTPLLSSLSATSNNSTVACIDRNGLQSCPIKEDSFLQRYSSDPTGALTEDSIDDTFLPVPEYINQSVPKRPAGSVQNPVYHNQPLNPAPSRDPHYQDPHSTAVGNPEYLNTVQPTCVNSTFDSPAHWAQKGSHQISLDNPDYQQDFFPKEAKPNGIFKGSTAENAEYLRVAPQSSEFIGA
# [6] = biological target: T2, Tyrosine-protein kinase JAK3; assay: Inhibition of JAK3 (unknown origin)
Compound,IC50 [2] [µM],IC50 [3] [µM],IC50 [4] [µM],IC50 [5] [µM],IC50 [6] [µM],IC50 [1] [µM]
C=CC(=O)Nc1cccc(Oc2nc(Nc3ccc(SCCCN4CCOCC4)cc3)nc3ccsc23)c1,> 0.1,0.046,–,–,–,> 40
C=CC(=O)Nc1cccc(Nc2nc(Nc3ccc(OCCOC)cc3)ncc2F)c1 [SPEBRUTINIB],–,0.0665,–,–,–,–

# The next lines start with results.
IC50 [2] [µM],IC50 [3] [µM],IC50 [4] [µM],IC50 [5] [µM],IC50 [6] [µM],Compound,IC50 [1] [µM]
> 0.1,0.0892,–,–,–,C=CC(=O)Nc1cccc(Oc2nc(Nc3ccc(OCCCN4CCOCC4)cc3)nc3ccsc23)c1,> 40
–,–,< 0.01,< 0.01,< 0.01,C=CC(=O)Nc1cccc(Nc2nc(Nc3ccc(NC(=O)CN4CCOCC4)cc3)ncc2Cl)c1,–
> 0.1,0.0908,–,–,–,C=CC(=O)Nc1cccc(Oc2nc(Nc3ccc(OCCN4CCOCC4)cc3)nc3ccsc23)c1,23.3
